Assay results taken from PMC8604242 (Clinical and Translational Science, 2021).
“Also recorded” adds a separate entry of the source. Where two headings read alike, the source gives them in different places.

Columns and labels:
human hepatocytes = conditions: cited from earlier work
rat hepatocytes = conditions: cited from earlier work
[1] = Mass balance: excretion of total radioactivity in urine and feces; type: in vivo, human
Outline: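 Six healthy men received one oral 75‑mg solution (30 ml, ~3.6 MBq/~100 μCi ¹⁴C label), followed by two 50‑ml bottle rinses. Urine got scintillation cocktail directly. Feces were homogenized with equal weight of water, dried, and combusted with CO2 trapped in absorber. LSC was done in duplicate. Excretion was expressed against the administered radioactive dose over nominal collection intervals, with descriptive statistics.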

[2] = type: in vivo, human; conditions: for AUC0-t of total radioactivity, GM (GM CV, %) / AUC0–24h of total radioactivity, GM (GM CV, %) / Cmax of total radioactivity, GM (GM CV, %) / Tmax of total radioactivity, median (min, max): single 75-mg oral dose
Outline: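 After a single oral 75‑mg ¹⁴C dose in six healthy men, total radioactivity was measured by duplicate LSC. Plasma was spiked directly with cocktail; whole blood was solubilized and decolorized first. Plasma LLOQ was 9.91 ng eq/ml (30 dpm/ml), with sampling from 0.25 h postdose. Noncompartmental parameters used actual sampling times, with descriptive statistics.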

[3] = Plasma PK of evobrutinib by validated LC-MS/MS; type: in vivo, human
Outline: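 Unlabeled drug was measured in K2EDTA plasma (100 µL) by validated LC‑MS/MS with an isotopically labeled internal standard. LLOQ was 0.600 ng/ml, linear to 600 ng/ml with 1/x2‑weighted regression. Participants were six healthy men given a single oral 75‑mg solution dose. Noncompartmental Cmax, Tmax, AUC, t1/2, Vz/F and CL/F used actual sampling times. Parent AUC was related to plasma total‑radioactivity AUC.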

[4] = Metabolite profiling and identification in plasma, urine and feces; type: in vivo, human
Outline: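 UPLC‑HR‑MS (QTof) with the eluent fractionated every 7 s, off‑line microplate scintillation counting, and reconstructed radiochromatograms. Urine and feces were pooled per participant covering ≥90% of excreted radioactivity, excluding low‑radioactivity intervals. Plasma (1–24 h) was exhaustively extracted with ethanol/acetonitrile, evaporated under nitrogen at 37°C, and redissolved in ACN/MeOH/water 1+1+8. Nonextractable radioactivity was the precipitate counted by LSC, as % of total. AUCs were noncompartmental.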

Safety = type: in vivo, human; conditions: single dose of ^14C-evobrutinib
[5] = cited from earlier work
BTK = conditions: cited from earlier work
[6] = system: patients with relapsing MS; conditions: cited from earlier work
[7] = single 75-mg oral dose of ^14C-evobrutinib, six healthy men, within 168 h

For Nc1ncnc(NCC2CCN(C(=O)C(O)CO)CC2)c1-c1ccc(Oc2ccccc2)cc1 (centres unmarked) [evobrutinib‐diol], the “Rank among metabolites in human hepatocytes” value (human hepatocytes) is listed as “main metabolite”.
For hydroxyl‐evobrutinib, the “Rank among metabolites in rat hepatocytes” value (rat hepatocytes) is given as “most abundant metabolite”.
With C=CC(=O)N1CCC(CNc2ncnc(N)c2-c2ccc(Oc3ccccc3)cc2)CC1 [evobrutinib] the “Unchanged evobrutinib in excreta (urine or feces)” value ([1]; single 75-mg oral dose) was “No unchanged evobrutinib was detected; also recorded: No unchanged evobrutinib was recovered”, the “Total radioactivity excreted in feces, arithmetic mean percentage of dose” value [1, 7] was 71.0% and the “Total radioactivity excreted in urine, arithmetic mean percentage of dose” value [1, 7] was 20.6%. The “Radioactive dose excreted in feces within 96 h, range” value ([1]; single 75-mg oral dose, 0-96 h) was 66.4–73.5%, the “Total radioactivity excreted within 72 h after administration (mean)” value ([1]; single 75-mg oral dose, urine plus feces, first 72 h) was 85.3% and the “Mean total radioactivity recovery within 96 h” value ([1]; single 75-mg oral dose, urine plus feces, within 96 h) was 89.7%. The “Mean total radioactivity recovery” value ([1]; single 75-mg oral dose, urine plus feces, within 168 h) was 91.6%, the “Mean blood to plasma ratio of total radioactivity” value ([2]; at 72 and 96 h postdose) was 1.6 and the “Mean blood to plasma ratio of total radioactivity” value ([2]; at 0.25 h postdose) was 0.6. The “Time of individual maximum total radioactivity concentration in plasma, range” value ([2]; plasma, postdose) was 0.25 to 1 h, the “AUC0-t of total radioactivity, GM (GM CV, %)” value ([2]; plasma) was 3915 (32.7) ng (eq) h/ml and the “AUC0–24h of total radioactivity, GM (GM CV, %)” value ([2]; plasma) was 2805 (14.8) ng (eq) h/ml. The “Cmax of total radioactivity, GM (GM CV, %)” value ([2]; plasma) was 1047 (22.8) ng eq/ml, the “Tmax of total radioactivity, median (min, max)” value (from here on “Tmax of total radioactivity”) ([2]; plasma) was 0.5 h and the “Tmax of total radioactivity” value ([2]; plasma, listed as 14C‐radiolabeled evobrutinib) was 0.50 (0.25, 1.00) h. For the same compound, the “AUC0-t of total radioactivity, GM (GM CV, %)” value ([2]; whole blood) was 4944 (13.6) ng (eq) h/ml, the “AUC0–24h of total radioactivity, GM (GM CV, %)” value ([2]; whole blood) was 2001 (9.9) ng (eq) h/ml and the “Cmax of total radioactivity, GM (GM CV, %)” value ([2]; whole blood) was 623 (25.5) ng eq/ml. The “Tmax of total radioactivity” value ([2]; whole blood) was 0.5 h, the “Tmax of total radioactivity” value ([2]; whole blood, listed as 14C‐radiolabeled evobrutinib) was 0.50 (0.25, 1.00) h and the Cmax ([3]; human, plasma, po, 75 mg) was 321 ng/mL. The Half-life ([3]; human, plasma, po, 75 mg) was 79.8 min, the Vd/F ([3]; human, plasma, po, 75 mg) was 381 L and the “Time of individual maximum evobrutinib plasma concentration, range” value ([3]; plasma, postdose) was 0.25 to 0.50 h. For the same compound, the “AUC0-t of evobrutinib, GM (GM CV, %)” value ([3]; plasma, single 75-mg oral dose) was 375 (19.4) ng (eq) h/ml, the “AUC0–24h of evobrutinib, GM (GM CV, %)” value ([3]; plasma, single 75-mg oral dose) was 378 (19.4) ng (eq) h/ml and the “CL/F, GM (GM CV, %)” value ([3]; plasma, single 75-mg oral dose) was 199 (19.4) L/h. For the same compound, the “Tmax of evobrutinib, median (min, max)” value ([3]; plasma, single 75-mg oral dose) was 0.5 h, the “Tmax of evobrutinib, median (min, max)” value ([3]; plasma, single 75-mg oral dose, listed as Evobrutinib) was 0.50 (0.25, 0.55) h and the “Parent drug share of total radioactivity plasma exposure (AUC)” value ([3]; single dose) was 10–13%. For the same compound, the “Number of metabolites detected and elucidated in feces” value ([4]; feces) was 30, the “Number of phase I metabolites fully or partially elucidated” value ([4]; in vivo) was 40 and the “Number of phase II metabolites fully or partially elucidated” value ([4]; in vivo) was 18. The “Total number of metabolites identified in urine, feces, and plasma” value ([4]; in vivo) was 58, the “Number of metabolites detected and elucidated in plasma” value ([4]; plasma) was 24 and the “Geometric mean AUC0–24 of nonextractable radioactivity” value ([4]; plasma, after exhaustive extraction) was 1085 h٠ng eq/ml. The “Unchanged evobrutinib in feces” value ([4]; pooled feces) was “not detected”, the “Unchanged evobrutinib in urine metabolite profiles” value ([4]; pooled urine) was “not detected” and the “Number of metabolites detected and elucidated in urine” value ([4]; urine) was 41. For the same compound, the “Nausea, headache, epistaxis, and nasopharyngitis, number of participants each” value (Safety) was 1 participant each, the “Oropharyngeal pain, number of participants” value (Safety) was 2 participants and the “Serious AEs, deaths, or withdrawals” value (Safety) was “no serious AEs, deaths, or withdrawals”. For the same compound, the “Severity and relatedness of AEs” value (Safety) was “mild and not considered study treatment related”, the “Participants who experienced an adverse event” value (Safety; four of six participants) was 67% and the Half-life ([5]; 25–200 mg doses) was 1.8 to 2.6 h. The “Participants with treatment-emergent adverse events” value ([5]; after multiple-dosing, 13 participants) was 48.1%, the “Participants with treatment-emergent adverse events” value ([5]; after single-dosing, nine participants) was 25% and the “Severity of most TEAEs” value [5] was “mild”. For the same compound, the Half-life ([5]; healthy participants) was ~ 2 h, the “Time to reach maximum plasma concentration (Tmax)” value ([5]; healthy participants) was ~ 0.5 h and the “Dose-proportionality, accumulation and time-dependency of PK” value ([5]; single 25-500 mg, 25-200 mg q.d. for 14 days) was “dose‐proportional, with no accumulation or time‐dependency with repeat dosing”. The “BTK occupancy after multiple daily dosing” value (BTK; 25 mg, multiple daily dosing, healthy participants) was “Full BTK occupancy”, the “BTK occupancy at 96 h” value (BTK; doses of greater than or equal to 100 mg) was “greater than 50%” and the “Maximum BTK occupancy” value (BTK; reached within ~ 4 h after single doses of greater than or equal to 200 mg) was over 90%. The “Total number of gadolinium-enhancing lesions on T1-weighted MRI versus placebo” value ([6]; 75 mg q.d. and b.i.d., over 24 weeks) was “significantly reduced”, the “Severity of the majority of TEAEs” value [6] was “mild or moderate” and the “Number of different metabolites formed” value (human hepatocytes; rat and human hepatocytes) was 23.
